The results in this text go back to ChEMBL document CHEMBL3593239, “PABA/NO lead optimization: Improved targeting of cytotoxicity to glutathione S-transferase P1-overexpressing cancer cells” (Bioorg Med Chem, 2015).

Molecules are shown by their SMILES. Active and inactive are the calls of the source. The calls are words filed in the database; no cut-off is given here.

Data set [1] concerns the target T1, Glutathione S-transferase P (Homo sapiens, UniProt P09211). The data set can be described thus: Prodrug conversion in phosphate buffer assessed as GSTP1 (unknown origin)-mediated nitric oxide release at 1 uM at pH 7.4 at 37 degC after 1 to 30 mins by LC/MS-MS analysis. Type of data set: ADME. The note with it: pH 7.4, 1 µM. Summed up:
(§1)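 Test compound at 1 µM reacted with 4 mM GSH containing 4 nM GSTP1 in 0.1 M phosphate, pH 7.4, at 37 °C. Products identified by LC–MS traces taken at 60 s and 30 min.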

Data set [2] can be described thus: Stability of the compound in phosphate buffer assessed as first-order initial rate constant for hydrolysis at pH 7.4 at 37 degC by HPLC trapping method. It counts as physicochemical.
Data set [3] relates to HL-60. The experiment in a line: Induction of SAPK/JNK phosphorylation in human HL-60 cells at 5 to 20 uM after 24 hrs by Western blot analysis.
Data set [4] deals with T1, Glutathione S-transferase P. The data set can be described thus: Drug metabolism in human HL-60 cells assessed as GSTP1-mediated metabolite formation at 1 uM after 10 mins by LC-MS/MS analysis. The note with it: hl-60, 10 min. Type of data set: ADME, cell-based. Summed up:
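HL-60 cells plated in flasks and incubated overnight at 37 °C, then treated with 1 µM compound for varying times. Cells broken by two freeze (−80 °C)/thaw (37 °C) cycles in 0.1% formic acid/acetonitrile 3:7. Precipitate spun out at 14,000g for 15 min. Supernatant filtered and analysed by LC–MS/MS on C18 with acetonitrile/water/0.1% formic acid gradient and ESI-QTOF detection.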

The subject of data set [5] is HL-60. The data set can be described thus: Induction of apoptosis in human HL60 cells assessed as activation of caspase 7 at 10 uM after 24 hrs by Western blot analysis. It counts as functional, cell-based. A general note: In western blotting, separated proteins are transferred to a membrane and probed.
The nature of data set [6]: Stability of the compound in phosphate buffer assessed as first-order initial rate constant for hydrolysis at pH 7.4 at 25 degC by HPLC trapping method. Type of data set: physicochemical.
The target of data set [7] is T1, Glutathione S-transferase P. The data set can be described thus: Drug metabolism in phosphate buffer assessed as formation of GSTP1 (unknown origin)-mediated (S)-2-amino-5-((R)-1-(carboxymethylamino)-3-(4-cyano-5-(4-(methylamino)benzoyloxy)-2-nitrophenylthio)-1-oxopropan-2-ylamino)-5-oxopentanoic acid at 1 uM at pH 7.4 at 37 degC after 1 to 30 mins by LC-MS/MS analysis in presence of GSH. The note with it: pH 7.4, 1 µM. It counts as ADME. In short, it runs like this:
as §1

Data set [8] can be described thus: Stability of the compound in phosphate buffer assessed as pseudo-first order rate constant at pH 7.4 at 37 degC by HPLC trapping method in presence of GSH. Type of data set: physicochemical.
For data set [9], the system named is HL-60. The data set can be described thus: Induction of apoptosis in human HL60 cells assessed as activation of caspase 8 at 10 uM after 24 hrs by Western blot analysis. Type of data set: functional, cell-based.
For the next data set, the system named is U-937. The experiment in a line: Cytotoxicity against human U937 cells assessed as growth inhibition after 72 hrs by MTT assay. It counts as functional, cell-based. The note with it: U-937, 72 h. In short, it runs like this:
(§2)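 HL-60 and U937 cells from ATCC, grown per supplier protocol, seeded and exposed to increasing concentrations for 72 h. Viability was read with a Promega assay run per the manufacturer's protocol. Six repeats per concentration, three independent experiments. IC50 derived by curve fitting.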

Data set [10] deals with HL-60. The data set can be described thus: Induction of apoptosis in human HL60 cells assessed as cleavage of PARP at 10 uM after 24 hrs by Western blot analysis. Type of data set: functional, cell-based.
For data set [11], the system named is HL-60. The experiment in a line: Cytotoxicity against human HL60 cells assessed as growth inhibition after 72 hrs by MTT assay. Type of data set: functional, cell-based. The note with it: HL-60, 72 h. In short, it runs like this:
as §2

Data set [12] has as its target T2, Glutathione S-transferase A1 (Homo sapiens, UniProt P08263).
T2 sequence (P08263 whole entry): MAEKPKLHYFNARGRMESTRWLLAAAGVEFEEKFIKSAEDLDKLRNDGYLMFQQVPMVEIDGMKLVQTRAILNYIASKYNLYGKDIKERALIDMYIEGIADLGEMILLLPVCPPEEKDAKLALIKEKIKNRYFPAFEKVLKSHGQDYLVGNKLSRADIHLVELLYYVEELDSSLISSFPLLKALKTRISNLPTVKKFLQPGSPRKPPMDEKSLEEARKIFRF
The experiment in a line: Drug metabolism in phosphate buffer assessed as ratio of GSTA1 (unknown origin)-mediated (S)-2-amino-5-((R)-1-(carboxymethylamino)-3-(4-cyano-5-hydroxy-2-nitrophenylthio)-1-oxopropan-2-ylamino)-5-oxopentanoic acid formation from nitric oxide release pathway to GSTA1 (unknown origin)-mediated (Z)-1-(4-cyano-5-hydroxy-2-nitrophenoxy)-3,3-dimethyltriaz-1-ene 2-oxide formation from nitric oxide retained pathway at 1 uM at pH 7.4 at 37 degC after 30 mins by LC-MS/MS analysis in presence of GSH. Type of data set: ADME. The note with it: pH 7.4, 0.5 h. Summed up: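 Products analysed by LC–MS. The ratio is the NO-release-pathway product over the NO-retained-pathway phenolic product.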

Data set [13] deals with T1, Glutathione S-transferase P. The data set can be described thus: Prodrug conversion in phosphate buffer assessed as GSTP1 (unknown origin)-mediated nitric oxide release […] measured per mol of compound at pH 7.4 at 37 degC by chemiluminescence assay in presence of GSH. Type of data set: ADME.

The term IC50 denotes the midpoint of a concentration-inhibition curve.

T1 sequence (P09211 whole entry): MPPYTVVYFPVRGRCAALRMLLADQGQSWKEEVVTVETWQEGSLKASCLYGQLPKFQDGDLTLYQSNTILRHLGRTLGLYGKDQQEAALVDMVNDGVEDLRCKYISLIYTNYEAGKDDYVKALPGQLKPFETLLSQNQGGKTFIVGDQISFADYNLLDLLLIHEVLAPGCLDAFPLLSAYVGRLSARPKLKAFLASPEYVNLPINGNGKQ

Consider `CNc1ccc(C(=O)Oc2cc(O/N=[N+](\[O-])N(C)C)c([N+](=O)[O-])cc2C#N)cc1`, for which the Drug metabolism entry in data set [1], in data set [4] and in [7] was “metabolite_detected” each time. The K in [2] was found to be 1.1 ×10⁻⁴ /s; in data set [6], 0.3 ×10⁻⁵ /s; in [8] it was 5.1 ×10⁻³ /s. The result in the data set on HL-60 [3], with HL-60 [5], with HL-60 [9] and with HL-60 [10] was Active. The figures for the IC50 with U-937 and in the data set on HL-60 [11] were 6.5 µM and 9 µM, respectively. The Ratio in data set [12] came out at 1. Further, the NO yield in data set [13] was above 1.9 mol/mol.
